Assay outcomes from PubChem BioAssay.
Shown are actives, neighbours in structure and some others; about 2.3% of the full set was active somewhere.
V1R ag counter = agonists of human V1a receptor, primary screen, counter-screen for OXTR agonist project, fluorescence, CHO-V1R cells; Vasopressin V1a receptor (Homo sapiens), P37288; Fluo-8 calcium fluorescence, agonist mode; 0% DMSO, 100% 3 nM vasopressin; activation, % at 3 µM; 320,000 compounds, 0.25% hits; AID 2797, 2010;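 active means activation above the mean activation of all tested compounds plus 3 SD, per screening run, cut at about 20% in these data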;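 further: signal is peak over basal fluorescence ratio across a 100 second FLIPR read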
Target sequence (P37288 whole entry, looked up): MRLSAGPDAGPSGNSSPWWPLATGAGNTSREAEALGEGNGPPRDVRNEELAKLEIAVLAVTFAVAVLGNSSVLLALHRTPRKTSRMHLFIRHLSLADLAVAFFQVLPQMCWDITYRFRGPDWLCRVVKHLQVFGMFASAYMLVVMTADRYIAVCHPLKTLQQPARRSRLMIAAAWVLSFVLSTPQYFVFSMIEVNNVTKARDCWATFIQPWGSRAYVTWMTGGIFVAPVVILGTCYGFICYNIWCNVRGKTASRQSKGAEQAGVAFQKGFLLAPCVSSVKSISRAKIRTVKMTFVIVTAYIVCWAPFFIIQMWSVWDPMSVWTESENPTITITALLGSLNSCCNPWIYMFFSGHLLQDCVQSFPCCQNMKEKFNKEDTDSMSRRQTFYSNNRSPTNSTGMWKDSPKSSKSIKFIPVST
OXTR potentiator = human OXTR potentiators, primary screen, fluorescence, CHO-OTR cells, Fluo-8 calcium. Oxytocin receptor (Homo sapiens), P30559. Fluo-8 calcium fluorescence, potentiator mode; 0% = oxytocin EC15, 100% = EC100. activation, % at 3 µM. 320,000 compounds, 0.061% hits. AID 2445, 2010;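 active means activation above that plate's cutoff, the mean activation of tested compounds plus 3 SD, cut at about 6.6% in these data, passing the limit was not always enough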;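 further: 100% uses oxytocin at 75 nM as the full agonist control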
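System: human OTR in CHO cells / Also added: sub-maximal oxytocin, roughly EC15 / Control set: EC15 oxytocin low, 75 nM oxytocin high / Schedule: 6 min compound pre-incubation at room temperature, 100 s kinetic read / Compound: single-point 3.0 µM / Replication: singlicate / Technique: Fluo-8 calcium dye fluorescence / Read-out basis: % activation of max/min ratio relative to oxytocin controls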
TAAR1 antagonist = human TAAR1 antagonists, primary screen, Fluo-8 calcium fluorescence, CHO RD-HGA16 cells; antagonist; inhibition, % at 3 µM; 360,000 compounds, 1.5% hits;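 active means inhibition above a per-plate cutoff, the mean inhibition of test compounds on that plate plus 3 SD, cut at about 49% in these data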;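 further: 0% = DMSO plus EC80 beta-PEA response and 100% = DMSO alone without agonist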
Target sequence (Q96RJ0 whole entry, looked up): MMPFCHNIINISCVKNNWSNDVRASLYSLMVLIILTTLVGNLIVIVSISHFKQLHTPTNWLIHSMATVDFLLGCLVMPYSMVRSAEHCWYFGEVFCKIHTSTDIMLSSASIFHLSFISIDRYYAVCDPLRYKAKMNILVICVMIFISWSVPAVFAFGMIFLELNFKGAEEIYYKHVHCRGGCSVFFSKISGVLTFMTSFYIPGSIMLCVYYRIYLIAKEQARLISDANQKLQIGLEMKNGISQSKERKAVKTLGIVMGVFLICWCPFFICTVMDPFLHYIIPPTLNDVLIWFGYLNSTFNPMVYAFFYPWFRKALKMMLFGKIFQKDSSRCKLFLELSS
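Assay system: CHO-derived RD-HGA16 cells stably expressing human TAAR1 plus Gα16. Timing: 140 s kinetic read after compound, 140 s after agonist. Technique: kinetic Fluo-8 calcium fluorescence measurement. Measure: % inhibition of agonist calcium response.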
TAAR1 agonist = human TAAR1 agonists, primary screen, Fluo-8 calcium fluorescence, CHO RD-HGA16 cells | Trace amine-associated receptor 1 (Homo sapiens), Q96RJ0 | vehicle wells 0%, saturating PEA agonist 100% | activation, % at 3 µM | 360,000 compounds, 0.99% hits | AID 624467, 2012;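 active means activation above the mean activation of all test compounds in the run plus 3 SD, cut at about 38% in these data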
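Test system: RD-HGA16 (CHO) cells co-expressing Gα16 and hTAAR1; dosing: one-point dosing at 3 µM (nominal); timing: 17-24 h seeding, 75 min 37 °C dye, 30 min RT; signal: kinetic Fluo-8 calcium fluorescence; read-out basis: % activation relative to PEA EC100 response; controls: DMSO and PEA EC100; replicates: n 1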
OXTR ag = human OXTR agonists, primary screen, fluorescence, CHO-OTR cells, Fluo-8 calcium. Oxytocin receptor (Homo sapiens), P30559. Fluo-8 calcium fluorescence; normalized: DMSO 0%, oxytocin 100%. activation, % at 3 µM. 320,000 compounds, 0.32% hits;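 active means activation above the mean of all tested compounds plus 3 SD, cutoff set per screening run, cut at about 20% in these data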;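 further: peak over basal fluorescence ratio from a 100 s FLIPR kinetic read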
Numbers without * were called inactive; . = no result given.

SMILES | V1R ag counter | OXTR potentiator | TAAR1 antagonist | TAAR1 agonist | OXTR ag
O=C1NC(Cc2ccc(O)cc2)c2nc3ccc(F)cc3c(=O)n2-c2cc3ccccc3cc21 (stereo not drawn) | . | . | 50.3* | 7.7 | .
N#CC1C(=O)c2ccccc2C1c1ccccc1 (stereo not drawn) | . | . | 66.7* | 9.7 | .
COC(=O)C1=C(C)N(CC(C)C)C(=S)NC1c1cccc(F)c1 (stereo not drawn) | . | . | 24.8 | -1.9 | .
O=C(N/N=C/c1ccc(F)cc1)c1cccc(NC(=O)c2ccccc2Cl)c1 | 11.8 | -14.2 | 54.2* | 22.3 | 7.2
COC(=O)c1ccc(/C=C(\C#N)c2nc3ccccc3s2)cc1 | 23.7* | -9.1 | 4.8 | 4.6 | 30.3*
COC(=O)[C@]12C[C@H](CC(=O)NCCc3ccccc3OC)C(=O)N(Cc3ccc4c(c3)OCO4)C1=C[C@H](C(C)(C)C)O[C@@H]2C | . | . | 2.0 | 15.0 | .
NC1(N2SC(S)=C3CCCC=C32)CCCCC1 | . | . | -15.0 | 0.5 | .
COc1ccc(NC(=O)NN2CCOCC2)cc1OC | 1.1 | 4.7 | 63.2* | 5.8 | 1.4
CC[n+]1c(/C=C/N(C)c2ccccc2)oc2ccc(Cl)cc21 | 6.4 | 2.4 | -9.5 | 2.4 | 0.7
CC(C)(C)OC(=O)N1CCC(CC2CC(c3ccccc3)=NO2)(C(=O)NCc2ccccc2)CC1 (stereo not drawn) | 0.3 | 4.1 | 30.0 | 6.5 | -1.2
O=C(COc1ccccc1)NC(=S)Nc1cccc2c(O)cccc12 | . | . | 11.7 | 42.2* | .
COc1ccc(C(CC(=O)NCC(OC)OC)NS(=O)(=O)c2ccc(Cl)cc2)cc1 (stereo not drawn) | 0.1 | -4.8 | -3.4 | 0.4 | 0.8
CC1=NN(C(N)=S)C(=O)C1N=Nc1c(Br)cc(Br)cc1Br (stereo not drawn) | 5.5 | -16.8 | 40.9 | 38.9* | 6.6
C=CCC[C@H](Cc1ccc(F)cc1)C(=O)OC[C@@H](C)NC(=O)[C@@H](CC=C)CC(=O)N[C@H](CO)Cc1ccccc1 | 2.8 | -7.5 | 51.4* | 16.5 | -1.1
Cc1ccc(S(=O)(=O)NCCNc2ccc(Br)c(C)c2)cc1 | 6.3 | -10.3 | -5.6 | 6.2 | 5.0
COc1cc(/C=C(\C#N)C(=O)c2c[nH]c3ccccc23)cc(OC)c1O | 6.6 | -17.7 | -8.4 | 40.6* | 11.5
C=CCCC1CN(Cc2ccc(OC)cc2)S(=O)(=O)c2c(Oc3cc(C)c(C)c(C)c3)cccc2O1 (stereo not drawn) | . | . | -7.4 | -0.4 | .
Cc1nc2sccn2c(=O)c1S(=O)(=O)Nc1ccc(N2CCN(S(C)(=O)=O)CC2)cc1 | 4.0 | -8.3 | 59.6* | 21.2 | 3.4
CC1(C)CC(=O)C2=C(C1)Nc1ccccc1NC2c1cccc(F)c1 (stereo not drawn) | . | . | 4.0 | 0.8 | .
COc1ccc(NC(=O)C(C)Oc2ccc(/C(C)=N\O)cc2)cc1 (stereo not drawn) | 33.0* | -22.9 | 5.6 | 54.8* | 39.5*
Cc1ccc(NC(=O)COC(=O)CCc2c[nH]c3ccccc23)c(C)c1 | 3.8 | -7.0 | -5.2 | 5.3 | 4.0
Cc1cc(Cl)c(OCCCNCc2ccccc2)c(Br)c1 | 9.7 | -7.2 | -0.4 | 44.4* | 14.8
CCCCC[C@H](C)N1C[C@H](COCc2ccccc2)Oc2cc(N3CCC[C@H]3COC)ccc2S1(=O)=O | . | . | -25.8 | -0.2 | .
C=CCC[C@H](Cc1ccc(F)cc1)C(=O)OC[C@@H](NC(=O)[C@@H](CC=C)CC(=O)N[C@@H](CO)Cc1ccccc1)C(C)(C)C | 6.5 | -9.1 | 50.9* | 13.2 | 1.0
COc1ccc(NC(=O)Cn2nnc(-c3ccccc3NC(=O)c3ccco3)n2)cc1 | -0.8 | -8.9 | 8.0 | 9.2 | 0.6
SMILES | V1R ag counter | OXTR potentiator | TAAR1 antagonist | TAAR1 agonist | OXTR ag
c1ccc2c(c1)OCCOCCOc1ccccc1OCCOCCO2 | 3.9 | -7.2 | 52.7* | 18.2 | 4.4
CCOC(=O)c1c(C)[nH]c(C)c1C(=O)CSc1nc2ccccc2n1CCOC | 1.3 | -5.8 | -5.1 | 1.9 | -0.2
CCN(CC)c1ccc(/C=C(\C#N)c2ccccn2)cc1 | 3.9 | -10.3 | . | . | 1.9
COc1ccc(/C=N/Nc2ccc([N+](=O)[O-])cc2)cc1O | 1.8 | -15.9 | 23.5 | 40.3* | 2.9
CCN(CC)C(=S)SSC(=S)N(CC)CC | 9.9 | -1.4 | 31.8 | 47.3* | 2.9
CCCCNC1c2ccccc2C(=O)N1Cc1ccccc1 (stereo not drawn) | -1.2 | -2.7 | -12.2 | 32.5 | -1.6
O=C(O)CC(Sc1ccc(Cl)cc1)C(=O)Nc1ccccc1 (stereo not drawn) | . | . | 2.0 | 1.4 | .
O=C(Nc1nc2ccccc2s1)c1ccc2sc([C@H]3C[C@H](O)[C@@H](CO)O3)nc2c1 | . | . | 50.5* | 10.3 | .
COC(=O)C1=C(C)N(Cc2ccccc2C(F)(F)F)C(=NCc2ccc(OC)cc2)NC1c1ccccc1 (stereo not drawn) | . | . | 13.2 | 14.5 | .
O=C(NCCCN1CCCC1)c1ccc2c(c1)N(Cc1ccccc1)CCS2 | -0.4 | -0.5 | -9.3 | 6.0 | 1.0
CCOC(=O)c1c(C)[nH]c(C)c1C(=O)CSc1nc2ccccc2n1CC | 1.4 | -7.2 | 49.1* | 15.0 | 1.0
CCc1noc(C)c1C(=O)OCC(=O)Nc1nc(-c2ccc(F)c(F)c2)cs1 | 8.4 | -9.5 | 68.8* | 12.7 | 3.4
O=C(c1ccco1)N1CCN(C(c2ccccc2Cl)c2nnnn2Cc2cccs2)CC1 (stereo not drawn) | 3.8 | -6.5 | 59.0* | 27.2 | 4.1
Cc1cc(C(=O)CSc2nc3ccccc3[nH]2)c(C)n1CC1CCCO1 (stereo not drawn) | 11.2 | -13.2 | 72.4* | 31.7 | 15.0
CCOC(=O)/C(C(=Nc1ccccc1)Nc1ccccc1)=C(\C)O | -2.1 | 0.8 | -15.5 | -2.6 | -1.8
OC(c1ccccc1)c1ncc(-c2ccccc2Cl)[nH]1 (stereo not drawn) | . | . | -4.1 | 2.5 | .
Oc1ccc(N2CCN(c3ncnc4sc(-c5ccccc5)cc34)CC2)cc1 | . | . | 11.6 | -0.8 | .
Nc1ncnc2c1ncn2[C@@H]1O[C@H](COP(=O)(O)O)[C@@H](O)[C@H]1O | 2.0 | -1.1 | -20.2 | 3.1 | 1.1
Cc1nn(C)cc1C(C)NCc1c(C(=O)N2CCCCCCC2)nc2ccc(Cl)cn12 (stereo not drawn) | 1.6 | -0.1 | 22.1 | 2.5 | 0.1
C=CCC[C@H](Cc1ccc(F)cc1)C(=O)OC[C@@H](C)NC(=O)[C@@H](CC=C)CC(=O)N[C@@H](CO)Cc1ccccc1 | 1.1 | -5.5 | . | . | -0.8
CCCCNc1c(-c2ccc(SC(C)CC)c(OC)c2)nc2ccc(C)cn12 (stereo not drawn) | 0.4 | -10.7 | 86.8* | 9.1 | -2.6
CCCc1ccc2c(C)cccc2n1 | . | . | -1.9 | -0.3 | .
Cc1noc(C)c1COc1ccccc1C(=O)Nc1cccc(S(=O)(=O)N(C)C)c1 | 0.2 | -0.4 | -3.0 | 2.7 | -0.3
